# CHOP inh: blocks CHOP induction under ER stress. CHO-K1 CHOP-promoter luciferase, tunicamycin-induced, 15-18 h. inhibition, % at 10 µM. 3.8% of 220,000 active. AID 2732;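 active = compounds that reduced the stress-induced luciferase reporter signal by more than about 70% of percent inhibition, limit read from the data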;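 also: 0% = tunicamycin plus vehicle and 100% = wells without tunicamycin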
# UPR XBP1 act: adaptive UPR (XBP1) activation | CHO-XBP1 luciferase reporter, IRE1-XBP1 UPR activation, luminescence; percent of tunicamycin response, DMSO as zero | 0.33% of 330,000 active | activation, % at 20 µM;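 active = versus positive control, 20 µM dose yields 30% or more activation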;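 also: 100% = tunicamycin at 10 µg/mL and 0% = DMSO only wells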
#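 incubation = overnight seeding at 37 °C, 6 h compound treatment at 37 °C | assay system = CHO-XBP1 cells stably carrying IRE1-XBP1-driven luciferase reporter | input = 1000 cells per well | detection = luciferase luminescence | dosing = single point, 20 µM final compound, 1% DMSO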
# CHOP UPR activ: apoptotic UPR (CHOP) activation | CHO-CHOP luciferase reporter, luminescence; percent of tunicamycin response over DMSO baseline | activation, % at 10 µM | 0.34% of 330,000 active;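 active = at 10 µM dose, activation of 40% or more, normalized to positive control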;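 also: 100% = tunicamycin at 10 µg/mL and 0% = DMSO alone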
#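 Assay system: CHO cells with stable CHOP pathway luciferase reporter; Buffer or medium: F12 plus 10% serum; Times: 16-18 h cell attachment, then 6 h compound exposure, 37 °C; Signal: luciferase luminescence; Read-out basis: percent activation relative to tunicamycin control; Control set: tunicamycin high control, DMSO low control.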
# 697 NFkB inh: lowers PMA/ionomycin-induced NF-kB signal in 697 B cells | 697 B-cell NF-kB luciferase reporter, 16 h | inhibition, % at 4 µM | 0.33% of 330,000 active | AID 435022; in the data active = inhibition above about 35%
# Jurkat NFkB inh: lowers PMA/ionomycin-induced NF-kB signal in Jurkat cells. PMA/ionomycin-induced NF-kB luciferase reporter, luminescence. inhibition, % at 4 µM. 0.53% of 330,000 active. AID 435003; in the data active = inhibition above about 50%
# The depositor's hits bear a star; . = not tested or not shown. The sample as a whole holds a higher share of hits than the screen did.
SMILES,CHOP inh,UPR XBP1 act,CHOP UPR activ,697 NFkB inh,Jurkat NFkB inh
CC(=O)Nc1ccc(S(=O)(=O)NCCc2cc3ccc(C)c(C)c3[nH]c2=O)cc1,.,1,0,8,-2
COc1ccc(C)cc1NC(=O)CCC(=O)Nc1nnc(C2CCCCC2)s1,.,-1,1,-7,13
CCOc1ccccc1NC(=O)COC(=O)CN1C(=O)NC(C)(C)C1=O,.,3,0,2,-11
CC(CNCc1ccc2c(c1)OCO2)NCc1ccc2c(c1)OCO2 (centres undefined),85*,-2,-2,-11,8
COc1cccc(NC(=O)COC(=O)c2c(C)nn(-c3ccccc3)c2C)c1,.,0,-2,11,-6
CC1=CC(=O)C(C(C)C)=CC1=NC(=O)c1ccc(C)cc1,107*,-3,7,-10,10
Nc1ncnc2c1ncn2[C@@H]1O[C@H](C(=O)NC2CC2)[C@H](O)C1O (some centres undefined),-19,.,.,.,.
CCOc1ccc(Nc2nc(Nc3ccc(O)cc3)nc(C)c2[N+](=O)[O-])cc1,80*,-1,2,-11,4
COc1ccc(NC(=O)c2nc[nH]c2C(=O)N[C@@H](CC(C)C)C(=O)OC(C)(C)C)cc1,76*,6,0,-31,6
COc1cc(-c2nc3ccc4ccccc4c3c3c2CCC3)cc(OC)c1OC,57,-2,0,-12,-16
Nc1nc(Cl)nc2c1ncn2[C@@H]1O[C@H](CO)[C@H](O)C1O (some centres undefined),8,.,.,.,.
Cc1cc(NC(c2ccc(Cl)cc2)c2ccc3cccnc3c2O)no1 (centres undefined),80*,1,8,-32,33
COc1cc(NC(=O)CSc2cc(C)c3cc(C)cc(C)c3n2)c(C(=O)O)cc1OC,17,1,-1,-1,-9
Cc1cc2ccccn2c1C(=O)c1ccccc1F,.,6,0,3,13
O=C(COC(=O)/C=C/c1ccccc1[N+](=O)[O-])Nc1ccc(S(=O)(=O)N2CCOCC2)cc1,.,-4,0,-2,3
COc1ccc(-c2ccc(-c3noc(-c4ccccc4F)n3)c(OC)n2)cc1,74*,.,.,.,.
CCc1ccc2[nH]c(=O)c(CN(CCCN3CCOCC3)C(=O)Nc3ccc(F)cc3)cc2c1,71*,8,0,-12,-3
COc1cc(OC)cc(C(=O)/C=C2\Sc3ccccc3N2C)c1,-11,0,7,-18,-33
CN(C)c1ccc(/C=N\Nc2nc(-c3ccccc3)cc(=O)[nH]2)cc1,89*,1,2,-20,-8
CCc1cc(C(=O)OC)c(NC(=O)CC2Nc3cc(C)c(C)cc3NC2=O)s1 (centres undefined),103*,1,3,-5,3
CCOc1ccc(NC(=O)C(=S)NC2CCCCC2)cc1,4,3,4,-33,-72
Cn1c(-c2ccccc2)cc(=O)c2ccccc21,8,1,1,0,0
Cc1cc[n+](CC[n+]2ccc(C)cc2)cc1,.,-1,3,7,-14
N#C/C(=C\c1ccc(O)c(O)c1)C(=O)NCCc1ccccc1,-10,16,223*,-59,18
CCCCn1c(N)c(N(CCOC)C(=O)CSCc2ccc(C)cc2)c(=O)[nH]c1=O,.,-4,0,14,13
SMILES,CHOP inh,UPR XBP1 act,CHOP UPR activ,697 NFkB inh,Jurkat NFkB inh
Cc1nc2ccc(NC(=O)CCS(=O)(=O)c3ccccc3)cc2s1,-11,0,2,-11,-25
Cc1ccc(CNc2ncnc3c2cnn3-c2ccccc2)cc1,95*,1,2,-9,-23
CCOC(=O)c1ccccc1NC(=O)COc1ccccc1,84*,-1,-1,-40,-9
CCCCC(=O)N(CCOC)c1nnc(-c2ccccc2C)s1,74*,4,2,3,-7
CCOC(=O)c1sc(SCc2ccccc2)c2c1CC(C)(C)CC2=O,.,0,2,-22,11
Cc1ccc(N2CCN(C(=O)C3CCC(=O)N(Cc4ccc(Cl)cc4)C3)CC2)c(C)c1 (centres undefined),.,-5,-1,-31,11
CCN1C(=O)c2cccc3c(S(=O)(=O)Nc4ncccc4C)ccc1c23,-14,-3,1,34,8
CCc1ccc(-c2nc(CN3CCC(C(=O)NCc4ccccc4OC)CC3)c(C)o2)cc1,79*,5,3,3,11
Cc1nc2ccccc2c2oc(C(=O)NCCN3CCCCC3C)cc12 (centres undefined),37,2,1,-6,-9
COc1cccc(C2C3=C(N=c4s/c(=C\c5ccccc5O)c(=O)n42)c2ccccc2CC3)c1OC (centres undefined),22,52*,105*,-20,-15
CCOC(=O)c1cccc(NC(=O)Nc2ccc(OCC)cc2)c1,0,5,2,-54,-25
O=C(Cc1ccc(Cl)cc1)Nc1ccccc1Sc1ccccc1,75*,-1,3,-6,1
O=C1Nc2ccc(Br)cc2C12NNc1ccccc1O2 (centres undefined),105*,9,2,-4,-22
C(=N\Nc1nc2ccccc2[nH]1)/c1ccccn1,85*,.,.,.,.
CCCCN(CCCC)CP(=O)(c1ccccc1)c1ccccc1,73*,-6,-4,-4,-20
O=C(O)c1cccc(N/N=C/c2cccs2)c1,84*,-7,-11,-36,42
O=C(O)c1ccc(N/N=C/c2ccc(OC(=O)c3cccc(Cl)c3)cc2)cc1,79*,-6,-8,34,44
C=CCn1c(=NC(=O)c2sc3ccccc3c2Cl)sc2cc(S(N)(=O)=O)ccc21,82*,26,5,-10,3
O=C(Nc1ccccc1)c1ccccc1Oc1ccc(C(F)(F)F)cc1[N+](=O)[O-],71*,1,-1,-33,-14
COc1ccc(C(=O)/C(C#N)=N/Nc2ccccc2[N+](=O)[O-])cc1,22,1,1,-117,41
O=C(CCN1CCC(c2ccc(Cl)s2)=N1)c1ccc(Cl)s1,17,0,1,8,-1
CCN(CCCNC(=O)CN1C(=O)COc2ccccc21)c1ccccc1,-2,-3,-2,-28,1
COc1ccc(C(CNC(=O)CCNS(=O)(=O)c2ccc(C)cc2)N2CCOCC2)cc1 (centres undefined),.,-2,2,-3,-6
CCC(=O)Oc1oc(-c2ccccc2)nc1C=Nc1ccccc1OC,93*,1,4,-13,-9
CC(C)(C)NC(=O)CSc1nc2ccc(NC(=O)CSc3nnc(N)s3)cc2s1,70*,-1,-2,-24,22
